Laboratory results from ChEMBL document CHEMBL2346608, “New annelated thieno[2,3-e][1,2,3]triazolo[1,5-a]pyrimidines, with potent anticancer activity, designed through VLAK protocol” (2013).

Legend:
Assay type in all cases: functional
UO-31 = assay: Antiproliferative activity against human UO31 cells after 48 hrs by sulforhodamine B assay; details: UO-31, 48 h
Procedure, shortened: (§1)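 Cells in RPMI 1640 with 5% FBS and 2 mM L-glutamine were seeded at 5000–40,000/well according to doubling time and preincubated 24 h at 37 °C in 5% CO2. Time-zero plates were TCA-fixed when drug was added. Five 10-fold or ½-log dilutions from DMSO stocks were added for 48 h. After SRB staining, A515 was read and GI50 derived from [(Ti−Tz)/(C−Tz)]×100 = 50.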

NCI-H23 = assay: Antiproliferative activity against human NCI-H23 cells after 48 hrs by sulforhodamine B assay; details: NCI-H23, 48 h
Procedure, shortened: (§2)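 Cells grown in RPMI 1640 with 5% FBS and 2 mM L-glutamine, plated at 5000–40,000 cells/well and preincubated 24 h at 37 °C, 5% CO2. Five drug concentrations (10-fold or ½-log dilutions from DMSO stocks) applied for 48 h. TCA-fixed (final 10% adherent, 16% suspension), SRB-stained, A515 read. Growth versus time-zero and control wells gave GI50, TGI, LC50.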

CCRF-CEM = assay: Antiproliferative activity against human CCRF-CEM cells after 48 hrs by sulforhodamine B assay; procedure, shortened: as §2
KM12 = assay: Antiproliferative activity against human KM12 cells after 48 hrs by sulforhodamine B assay; details: KM12, 48 h; procedure, shortened: as §2
HL-60 = assay: Antiproliferative activity against human HL60 (TB) cells after 48 hrs by sulforhodamine B assay; details: HL-60, 48 h
Procedure, shortened: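 NCI 60-cell panel protocol: cells in RPMI 1640 with 5% FBS and 2 mM L-glutamine, plated 24 h at 37 °C/5% CO2 before dosing. Compounds dissolved in DMSO and tested at five concentrations (10-fold or ½ log serial dilutions) for 48 h. Suspension cells fixed with 80% TCA (final 16%), SRB stained, absorbance at 515 nm. GI50 derived from time-zero-corrected growth.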

SF-539 = assay: Antiproliferative activity against human SF539 cells after 48 hrs by sulforhodamine B assay; details: SF-539, 48 h; procedure, shortened: as §2
M14 = assay: Antiproliferative activity against human M14 cells after 48 hrs by sulforhodamine B assay; details: M14, 48 h; procedure, shortened: as §2
MDA-MB-435 = assay: Antiproliferative activity against human MDA-MB-435 cells after 48 hrs by sulforhodamine B assay; details: MDA-MB-435, 48 h; procedure, shortened: as §2
UACC-62 = assay: Antiproliferative activity against human UACC62 cells after 48 hrs by sulforhodamine B assay; details: UACC-62, 48 h; procedure, shortened: as §1
NCI-H226 = assay: Antiproliferative activity against human NCI-H226 cells after 48 hrs by sulforhodamine B assay; details: NCI-H226, 48 h; procedure, shortened: as §2
MDA-MB-231 = assay: Antiproliferative activity against human MDA-MB-231 cells after 48 hrs by sulforhodamine B assay; details: MDA-MB-231, 48 h; procedure, shortened: as §2
OVCAR-8 = assay: Antiproliferative activity against human OVCAR8 cells after 48 hrs by sulforhodamine B assay; details: OVCAR-8, 48 h; procedure, shortened: as §2
K562 = assay: Antiproliferative activity against human K562 cells after 48 hrs by sulforhodamine B assay; details: K562, 48 h; procedure, shortened: as §2
HOP-92 = assay: Antiproliferative activity against human HOP92 cells after 48 hrs by sulforhodamine B assay; details: HOP-92, 48 h; procedure, shortened: as §2
A498 = assay: Antiproliferative activity against human A498 cells after 48 hrs by sulforhodamine B assay; details: A498, 48 h; procedure, shortened: as §2
[1] = Antiproliferative activity against human HCC2998 cells after 48 hrs by sulforhodamine B assay; details: HCC 2998, 48 h; procedure, shortened: as §2
TK-10 = assay: Antiproliferative activity against human TK10 cells after 48 hrs by sulforhodamine B assay; details: TK-10, 48 h; procedure, shortened: as §1
SF-295 = assay: Antiproliferative activity against human SF295 cells after 48 hrs by sulforhodamine B assay; details: SF-295, 48 h; procedure, shortened: as §2
PC-3 = assay: Antiproliferative activity against human PC3 cells after 48 hrs by sulforhodamine B assay; details: PC-3, 48 h; procedure, shortened: as §2
SNB-19 = assay: Antiproliferative activity against human SNB19 cells after 48 hrs by sulforhodamine B assay; details: SNB-19, 48 h; procedure, shortened: as §2
SN12C = assay: Antiproliferative activity against human SN12C cells after 48 hrs by sulforhodamine B assay; procedure, shortened: as §2
SK-OV-3 = assay: Antiproliferative activity against human SKOV3 cells after 48 hrs by sulforhodamine B assay; details: SK-OV-3, 48 h; procedure, shortened: as §2
RXF 393 = assay: Antiproliferative activity against human RXF393 cells after 48 hrs by sulforhodamine B assay; details: RXF 393, 48 h; procedure, shortened: as §2
HOP-62 = assay: Antiproliferative activity against human HOP62 cells after 48 hrs by sulforhodamine B assay; details: HOP-62, 48 h; procedure, shortened: as §2
NCI-H522 = assay: Antiproliferative activity against human NCI-H522 cells after 48 hrs by sulforhodamine B assay; details: NCI-H522, 48 h; procedure, shortened: as §2
COLO 205 = assay: Antiproliferative activity against human COLO205 cells after 48 hrs by sulforhodamine B assay; details: COLO 205, 48 h; procedure, shortened: as §2
[2] = Antiproliferative activity against human Hs 578T cells after 48 hrs by sulforhodamine B assay; procedure, shortened: as §2
[3] = read-out: pLC50 (the source's name) (converted)

O=C(CCCn1c(=O)c2sc3ccccc3c2n2nnc(-c3ccccc3)c12)NCCc1c[nH]cn1
GI50 (UO-31): 1.91 µM | TGI (UO-31; read-out: pTGI (converted)): 3.72 µM | GI50 (NCI-H23): 2.95 µM | LC50 (NCI-H23): > 100 µM | TGI (NCI-H23; read-out: pTGI (converted)): 11.7 µM | LC50 (CCRF-CEM): > 100 µM | TGI (CCRF-CEM; read-out: pTGI (converted)): > 100 µM | GI50 (KM12): 1.15 µM | TGI (KM12; read-out: pTGI (converted)): 2.82 µM | GI50 (HL-60): 1.41 µM | CC50 (HL-60; [3]): > 100 µM | TGI (HL-60; read-out: pTGI (converted)): 6.31 µM | GI50 (SF-539): 0.661 µM | LC50 (SF-539): 5.75 µM | TGI (SF-539; read-out: pTGI (converted)): 2.19 µM | GI50 (M14): 1.7 µM | TGI (M14; read-out: pTGI (converted)): 3.8 µM | GI50 (MDA-MB-435): 1.48 µM | LC50 (MDA-MB-435): 6.31 µM | TGI (MDA-MB-435; read-out: pTGI (converted)): 3.09 µM | GI50 (UACC-62): 1.91 µM | LC50 (concentration killing 50% of cells) (UACC-62): 6.61 µM | TGI (UACC-62; read-out: pTGI (converted)): 3.55 µM | GI50 (NCI-H226): 18.6 µM | LC50 (NCI-H226): 75.9 µM | TGI (NCI-H226; read-out: pTGI (converted)): 38 µM | GI50 (MDA-MB-231): 1.91 µM | LC50 (MDA-MB-231): 6.76 µM | TGI (MDA-MB-231; read-out: pTGI (converted)): 3.63 µM | GI50 (OVCAR-8): 0.324 µM | LC50 (OVCAR-8): > 100 µM | TGI (OVCAR-8; read-out: pTGI (converted)): 2.82 µM | GI50 (K562): 0.437 µM | GI50 (HOP-92): 1.86 µM | CC50 (HOP-92; [3]): > 100 µM | GI50 (A498): 1.55 µM | LC50 (A498): 5.75 µM | TGI (A498; read-out: pTGI (converted)): 3.02 µM | GI50 [1]: 1.78 µM | LC50 [1]: 9.77 µM | TGI ([1]; read-out: pTGI (converted)): 4.17 µM | GI50 (TK-10): 2.14 µM | TGI (TK-10; read-out: pTGI (converted)): 3.98 µM | GI50 (SF-295): 1.7 µM | TGI (SF-295; read-out: pTGI (converted)): 3.63 µM | LC50 (PC-3): > 100 µM | TGI (PC-3; read-out: pTGI (converted)): > 100 µM | GI50 (SNB-19): 1.7 µM | LC50 (SNB-19): > 100 µM | TGI (SNB-19; read-out: pTGI (converted)): 5.01 µM | GI50 (SN12C): 0.269 µM | LC50 (SN12C): 5.13 µM | TGI (SN12C; read-out: pTGI (converted)): 1.86 µM | GI50 (SK-OV-3): 3.47 µM | LC50 (SK-OV-3): 66.1 µM | TGI (SK-OV-3; read-out: pTGI (converted)): 15.5 µM | GI50 (RXF 393): 2.51 µM | LC50 (RXF 393): > 100 µM | TGI (RXF 393; read-out: pTGI (converted)): 5.01 µM | GI50 (HOP-62): 2.29 µM | LC50 (HOP-62): > 100 µM | TGI (HOP-62; read-out: pTGI (converted)): 5.25 µM | GI50 (NCI-H522): 1.05 µM | LC50 (NCI-H522): 81.3 µM | TGI (NCI-H522; read-out: pTGI (converted)): 11.7 µM | GI50 (COLO 205): 1.1 µM | LC50 (COLO 205): > 100 µM | TGI (COLO 205; read-out: pTGI (converted)): 4.79 µM | GI50 [2]: 1.74 µM | TGI ([2]; read-out: pTGI (converted)): 4.07 µM
